This is an account of results in the RNAGym collection of RNA variant scans (doi:10.1126/science.aae0568).

This sample holds only a part of the variants without activity. Bounds are passed on as bounds.

To fix the notation:
B1: tRNA (parent)
chain: GUUCCGUUGGCGUAAUGGUAACGCGUCUCCCUCCUAAGGAGAAGACUGCGGGUUCGAGUCCCGUACGGAACG

The variants in the data set derive from B1. In words: yeast fitness relative to wild type (ratio to wild type); higher = fitter; tRNA-Arg(CCU), competitive growth, 37 C, YPD. In a few lines: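 Gene amplicons from the start population and from each of six end populations were read by 100-nucleotide paired-end sequencing. Those end populations came from pooled Saccharomyces cerevisiae strains carrying tRNA-Arg(CCU) gene variants at the native locus, competed in YPD at 37°C for 24 hours. Fitness relative to wild type was worked out from changes in genotype frequencies. Genotypes needed ≥ 100 starting reads, and estimates < 0.5 were set to 0.5.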
As to GUUCCGUUGGAGUAAUGGUAACGCGUCUCCCUGCUAAGGAGAAGACUGCGGGUUCGAGUCCCGUACGGAACG [C11A C33G], the yeast fitness was determined as 0.654. The figure for GUUCCGUUGCCGUAAUGGUACCGCGCCUCCAUCCUAAGGAGUAGACUGCGGGUUCGAGUCCCGUACGGAACG [G10C A21C U26C C31A A42U] is at most 0.5; for GUUCCAUUGGCGUGAUGAUAACGCGUCUCCCUCCUAAGGAGCAGACUGCGGGUUCGAGUCCCGUACGGAACG [G6A A14G G18A A42C] it is 0.618. The figure for GUUCCGUUGGCGUAAUGGUAACGAGUUUCCCUCCUAAGGAGAAGACUGCGGGUCCGAGCCCCGUACGUAACG [C24A C27U U54C U59C G68U] is at most 0.5; for GUUCCGUUGGCGUAAUGGUAACGUGUCUCCCUCCUAAGGAGAAGACUGCGGGUUCGAGUGCCGUAGGGAACG [C24U C60G C66G] it is at most 0.5; for GUUCCGUUGACGUAAUGGUAGCGCGUCUCCCUCCUAAGGAGAAGACUGCGGGUUCGAGUCCCGUUCGGCACG [G10A A21G A65U A69C] it is 0.777. The figure for GUUUCGUUGGUGUAAUGGUAACGCGUCUCCCUCCUAAGGAGAAGACUGCGGGUUCGAGUCCCGUUCGGAACG [C4U C11U A65U] is 0.669. Consider GUUCCGUUGGUGUAAUGGUAACGCGUCUCCCUCCUAAGGAGAAGACUGCGGGUUCCAGUCCCGUACGGAACG [C11U G56C], for which the yeast fitness was determined as 0.709. The figure for GUUCCGUUGGCGUAAUGGUAACGCGUCUCCCUCAUAAGGGGAAGACUGCGGGUUCGAGUCCCGUAUGGAACG [C34A A40G C66U] is at most 0.5; for GUUCCGUUGGCGUAAUGGAAACGCGUCUCCCUCCUAAGGAGAAGACUGCUGGUUCGAGUCCCGUACGGAACG [U19A G50U] it is 0.817. GUUCCGUUGGCGUGAUGGUAACGCGUCUCCCUCCUAAGGAGAAGACUGCGGGAUCGAGUCCCGUACGGAACG [A14G U53A]: the yeast fitness was determined as 0.63. The figure for GUUCCGUUGGCGUAAUGGUAACGCGUCUCCAUGCUUAGGAGAAGACUGCGGGUCCGAGUCCCGUACGGAACG [C31A C33G A36U U54C] is at most 0.5; for GUUCCGUUGGCGUAAUGGUAACGCGUCUCCCUCUUAAGGAGAAGACUGCGGGUCCGAGUCCCGUACGGAACG [C34U U54C] it is 0.569.

GUUCCGUUGGCGUAAUGGUAACGCGUCUCGCUCCUAAGGAGAAGACUGCGGGUUCGAGUCCCCUACGGAACG [C30G G63C]: the yeast fitness is at most 0.5. The figure for GUUCCGUUAGGGCAAUGGUAACGCGUAUUCCUCCUAAGGAGAAGACUGCGGGUUCGAGUCCAGUACGGAACG [G9A C11G U13C C27A C29U C62A] is at most 0.5. The figure for GUUCCGUCGGCGUAAUGGUAACGCGUCUUCCUCCUAACGCGAAGACUGCGGGUUCGAGUCCCGUACGGAACG [U8C C29U G38C A40C] is at most 0.5; for GUUCCGUUGGCGUAAUGGUAACCCGUCUACCUCCUAAGGAGAAGACUGUGGGUUCGAGUCCCGUACGGAACG [G23C C29A C49U] it is 0.596; for GUUCCGUUGGCGUAAUGGUAACGCGUCUCCCUCCUAAGGAGGAGACUGUGGGUUCGAGUCCCGUACGGAUCG [A42G C49U A70U] it is 0.711.

With GUUCCGUUGGCGUAAUGGUAACGCGUCUACCUCCUAAGGAGAAGACUGCGGGUUCGAGCCCCGUACGGAACG [C29A U59C], the yeast fitness is 0.688. The figure for GUUCCAUUGGCGUAAUGGUAAGGCGUCUCCCUCCUAAGGAGAAGACAGCGGGUUCGAGUCCCGUACUGACCG [G6A C22G U47A G67U A70C] is at most 0.5. The figure for GUUCCGUUGGCGUGAUGGUAACGCGCCACCCUCCUAAGGAGAAGACUGCGGGUUCGAGUCCCGUUCGGAACG [A14G U26C U28A A65U] is at most 0.5; for GUUCCAUUGGCGUAAUGGUUACGCGUUUCCCUCCUAAGGAGAAGACUGCGGGUUCGUGUCCCGUACGGAACG [G6A A20U C27U A57U] it is at most 0.5. On to GUUGCGUUGGCGUAAUGGUAACGCGUCUCACUCCUAAGGAGAAGACUGCGGGUUCGAGUCCAGUACGGAACG [C4G C30A C62A], for which the yeast fitness is at most 0.5. The figure for GGUCCGUUGGCGUAAUGGUAACGCGUCUCCCUGCUAAGCAGAAGACUGCGGGUUCGAGUCCCGUCCGGAACG [U2G C33G G39C A65C] is at most 0.5; for GUUCCGUUGGCGUAAUGGUAACGCGUCUCCCUCCUGAGGAGAAGACUGUGGGUUCGACUCCCGUACGGAACG [A36G C49U G58C] it is 0.655. The figure for GUUCCGCUGGCGUACUGGUAACGCGUCUCCCUCCUAAAGAGAAGGCUGCGGAUUCGAGUCGCGUAUGGAACG [U7C A15C G38A A45G G52A C61G C66U] is at most 0.5. The figure for GUUCCGAUGGCGUAAUGGUAACAUGUCUCCCUCCAAAGGAGAAGACUGCGGGUUCGAGUACCGUACGGCACG [U7A G23A C24U U35A C60A A69C] is 0.706; for GUUCCGUUGGCGUAAUGCUAACGCGUCUCCCUCCUAGGGAGAAGACUGCGGGUUCGAGUCCCGUACGGAACG [G18C A37G] it is 0.577.

For the variant GUUCCGUUGGCGUAAAGAUAACGCGUCUCCUUCCUAAGGAGAAGACUGCGGGUUCGAGUCCCGUAUGGAACG [U16A G18A C31U C66U], the yeast fitness was at most 0.5. The figure for GUUCGGUUGGCGUAAUGGUAACGCGUCUCCCUCCUAAGGAGAACACUGCGGGUUCGAGUCCCGUACUGAACG [C5G G44C G67U] is 1.02; for GUGCUGUUGGCGUAAUGGUAACGCGACUCCCUCCUAAAGAGAAGACUGCGGGUUAGAGUCCCGUAUGGAACG [U3G C5U U26A G38A C55A C66U] it is 0.568. With GUUCCGUUGGCGUAAUGGUAACGCGUCUCUCUCCUAAGGAGCAGACUGCGGGUUCGAGUCCCGUACGGAACG [C30U A42C], the yeast fitness is 0.755.

For GUUCCGUUGGGGUAAUGGUAACGCGUCACCGUCCUAAAGAGAAGACUGAGGGUUCGAGUCCCGUACGGGACG [C11G U28A C31G G38A C49A A69G], the yeast fitness is 0.559.

With GUUCCCUUGGCGUAAUGGUAACGCGUCUCCCUCCUAAGGACAAGGCUGCGGGUUCGAGUCCCAUAGCGAACG [G6C G41C A45G G63A C66G G67C], the yeast fitness is at most 0.5. The figure for GUUCCGUUGGCGUAAUGGGAACGCGUCUCCCUCCUAAGGAGAAGACUGCGGGUUCGAGUCCCGUACGGAGCG [U19G A70G] is 0.847. In the case of GUUCCGUUGGCGUAAUGGUAAGGCGUCUCCCUCCUAAGGAGAAGACUGCGGGAUCGAGUCCCGUACGGAACG [C22G U53A], the yeast fitness worked out at 0.673. The figure for GUUGCGUUGGCGUAAUGGUAACGCGUCACCCUCCUAAGGCGAAGACUGCAGGUUCGAGUCCCGUACGGAACG [C4G U28A A40C G50A] is at most 0.5. The figure for GUUCCGUUGGCGUAAUGGUAACGCGUCUCCCUACUAAGGAGAAGACUGUGGAUUCGAGUCCCGUACGGAACG [C33A C49U G52A] is at most 0.5.
